Measured values reported in ChEMBL document CHEMBL4184245, “Multiple-step, one-pot synthesis of 2-substituted-3-phosphono-1-thia-4-aza-2-cyclohexene-5-carboxylates and their corresponding ethyl esters” (Bioorg Med Chem Lett, 2018).
The source made the active and inactive calls. The rule behind the calls is not given here.

Tests used:
[1] = Apparent permeability of the compound across apical side to basolateral side in human Caco2 cells at 10 uM incubated for 2 hrs by LC-MS/MS method; format: ADME, cell-based; settings: Caco-2
Summary of the method: (§1)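 Permeability was measured across Caco-2 epithelial monolayers.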

[2] = Efflux ratio in human Caco2 cells at 10 uM incubated for 2 hrs by LC-MS/MS method; format: ADME, cell-based; settings: Caco-2
[3] = Apparent permeability of the compound across basolateral to apical side in human Caco2 cells at 10 uM incubated for 2 hrs by LC-MS/MS method; format: ADME, cell-based; settings: Caco-2; summary of the method: as §1
[4] = test system: RG2; assay: Induction of autophagy in rat RG2 cells assessed as increase in LC3-II level at 10 uM pre-incubated for 15 mins before bafilomycin-A1 addition and further incubated for 4 hrs by Western blotting method; format: functional, cell-based
[5] = test system: RG2; assay: Induction of autophagy in rat RG2 cells assessed as increase in LC3-II level at 100 uM pre-incubated for 15 mins before bafilomycin-A1 addition and further incubated for 4 hrs by Western blotting method; format: functional, cell-based
[6] = test system: RG2; assay: Induction of autophagy in rat RG2 cells assessed as optimum compound level causing increase in LC3-II level pre-incubated for 15 mins before bafilomycin-A1 addition and further incubated for 4 hrs by Western blotting method; format: functional
Summary of the method: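 Cells were tested at 1, 10 and 100 μM. The optimum concentration for autophagy stimulation was estimated from these few levels in preliminary single-series experiments.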

Papp A→B at 2 h, 10 µM [1] | efflux ratio at 2 h, 10 µM [2] | Papp B→A at 2 h, 10 µM [3] | Compound | Activity [4] | Activity [5] | Activity [6]
1.1 ×10⁻⁶ cm/s | 0.33 | 0.35 ×10⁻⁶ cm/s | CCCCC1=C(P(=O)(O)O)N[C@H](C(=O)O)CS1 |  |  | 
 |  |  | CC(C)C1=C(P(=O)(O)O)N[C@H](C(=O)O)CS1 | Active | inactive | 
< 0.01 ×10⁻⁶ cm/s |  | < 0.01 ×10⁻⁶ cm/s | CCCCC1=C(P(=O)(O)O)N[C@H](C(=O)OCC)CS1 |  |  | 
 |  |  | O=C(O)C1=CSC[C@@H](C(=O)O)N1 | Active | Active | 
< 0.01 ×10⁻⁶ cm/s |  | < 0.01 ×10⁻⁶ cm/s | CCCCCCC1=C(P(=O)(O)O)N[C@H](C(=O)O)CS1 |  |  | 
 |  |  | CCOC(=O)[C@@H]1CSC(CC)=C(C(=O)O)N1 |  |  | >10 µM
< 0.01 ×10⁻⁶ cm/s |  | < 0.01 ×10⁻⁶ cm/s | CCOC(=O)[C@@H]1CSC=C(C(=O)O)N1 |  |  | 

Compound | Papp A→B at 2 h, 10 µM [1] | efflux ratio at 2 h, 10 µM [2] | Papp B→A at 2 h, 10 µM [3] | Activity [4] | Activity [5] | Activity [6]
CCCCCCC1=C(P(=O)(O)O)N[C@H](C(=O)OCC)CS1 | < 0.01 ×10⁻⁶ cm/s |  | < 0.01 ×10⁻⁶ cm/s |  |  | 1 to 10 µM
